# M1 ag – human M1 muscarinic receptor agonists, primary screen, Fluo-8 calcium fluorescence, CHO-K1 cells, HTS; CHO-K1 hM1, agonist mode; 0% DMSO, 100% acetylcholine EC100; activation, % at 3 µM; 0.33% of 360,000 active; AID 588814, 2011;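 active = activation above the run's mean compound activation plus 3 SD, cut at about 16% in these data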;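 also: peak over basal fluorescence ratio within a 140 s kinetic read after compound addition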
# CHRM1 antagonist – human M1 muscarinic receptor antagonists, primary screen, CHO-K1 cells, Fluo-8 calcium fluorescence, 1536-well | CHO-K1 hM1, ACh EC80 antagonist | inhibition, % at 3 µM | 1.3% of 360,000 active | AID 588852, 2011;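 active = percent inhibition above its own plate's cutoff, namely the mean of that plate's compound wells plus 3 SD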;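 also: peak over basal fluorescence ratio during 140 s after agonist addition; 0% = ACh EC80 plus DMSO and 100% = DMSO alone without agonist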
# TAAR1 antagonist – human TAAR1 antagonists, primary screen, Fluo-8 calcium fluorescence, CHO RD-HGA16 cells | Trace amine-associated receptor 1 (Homo sapiens), Q96RJ0 | antagonist | inhibition, % at 3 µM | 1.5% of 360,000 active | AID 624466, 2012;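 active = inhibition above a per-plate cutoff, the mean inhibition of test compounds on that plate plus 3 SD, cut at about 49% in these data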;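 also: 0% = DMSO plus EC80 beta-PEA response and 100% = DMSO alone without agonist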
#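 Test system – hTAAR1-expressing CHO RD-HGA16 cells, Gα16-coupled · Also added – β-PEA at EC80 concentration, post-compound challenge · Compound – 3 µM, single point · Incubation – dye loading 75 min at 37 °C, then 30 min room temperature · Measured by – Fluo-8 intracellular calcium dye fluorescence, real-time kinetic reads · Benchmarks – vehicle and agonist controls · Replicates – singlicate, one well per test compound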
# CHRM1 PAM – human M1 muscarinic receptor positive allosteric modulators, primary screen, CHO-K1 cells, Fluo-8 calcium fluorescence, 1536-well; AID 588819, 2011; Muscarinic acetylcholine receptor M1 (Homo sapiens), P11229; CHO-K1 hM1, ACh EC20; 0% = ACh EC20, 100% = maximal ACh; 0.088% of 360,000 active; activation, % at 3 µM; in the data active = activation above about 19%, passing the limit was not always enough
# TAAR1 agonist – human TAAR1 agonists, primary screen, Fluo-8 calcium fluorescence, CHO RD-HGA16 cells | Trace amine-associated receptor 1 (Homo sapiens), Q96RJ0 | vehicle wells 0%, saturating PEA agonist 100% | activation, % at 3 µM | 0.99% of 360,000 active;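 active = activation above the mean activation of all test compounds in the run plus 3 SD, cut at about 38% in these data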
#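 Signal – calcium-sensitive Fluo-8 signal, excitation 470-495, emission 515-575 nm · System – RD-HGA16 (CHO) cells co-expressing Gα16 and hTAAR1 · Incubation – 17-24 h seeding, 75 min 37 °C dye, 30 min RT · Compound dosing – 3 µM single concentration · Repeats – no replicates (n 1)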
# m5-HT2A agonist – mouse Htr2a agonists via beta-arrestin recruitment, primary screen, cell-based, luminescence. 5-hydroxytryptamine receptor 2A (Mus musculus), P35363. CHO-K1 mHTR2A beta-arrestin complementation; percent of 30 µM serotonin response. activation, % at 7.6 µM. 0.66% of 360,000 active. AID 624169, 2012;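 active = activation above a run cutoff, the mean activation of all tested compounds plus 3 SD, cut at about 14% in these data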;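 also: 0% = plate median of compound wells and 100% = 30 µM serotonin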
# Target sequence (P35363 whole entry, looked up): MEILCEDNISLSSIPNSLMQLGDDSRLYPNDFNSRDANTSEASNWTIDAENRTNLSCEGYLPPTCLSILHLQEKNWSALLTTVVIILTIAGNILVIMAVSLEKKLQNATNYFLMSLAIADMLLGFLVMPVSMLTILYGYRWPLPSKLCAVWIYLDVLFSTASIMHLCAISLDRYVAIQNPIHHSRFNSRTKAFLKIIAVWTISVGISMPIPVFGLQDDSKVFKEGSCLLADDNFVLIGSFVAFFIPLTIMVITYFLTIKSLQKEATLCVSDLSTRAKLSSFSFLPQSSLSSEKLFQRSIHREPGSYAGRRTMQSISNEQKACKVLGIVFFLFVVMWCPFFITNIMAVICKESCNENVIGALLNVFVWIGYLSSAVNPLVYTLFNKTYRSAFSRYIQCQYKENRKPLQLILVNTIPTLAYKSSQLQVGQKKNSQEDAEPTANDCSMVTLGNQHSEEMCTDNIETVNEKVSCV
# TAAR1 ag conf – human TAAR1 agonists, retest of hits, confirmation, Fluo-8 calcium fluorescence, CHO RD-HGA16 cells. shares compounds with TAAR1 agonist. 82% of 2,400 active. activation, % at 3 µM. scaled: DMSO 0%, maximal phenethylamine 100%;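 active = activation above a cutoff set at the run's mean compound activation plus 3 SD, cut at about 39% in these data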
# Ga16 ag counter – nonselective calcium mobilization agonists, CHO-Ga16 cells, counter-screen for hTAAR1 agonist project, cell-based, fluorescence, CHO-Ga16 parental line; 50% of 2,400 active; AID 651787, 2012; activation, % at 3 µM; shares compounds with TAAR1 agonist; Fluo-8 calcium fluorescence; normalized to maximal ATP response, DMSO zero;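 active = activation above the run cutoff, the mean activation over all tested wells plus 3 SD, cut at about 12% in these data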;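 also: 0% = DMSO wells and 100% = maximal ATP response on the peak over basal ratio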
# TAAR1 desensitize – TAAR1 desensitization by agonist hits, confirmation, counter-screen for TAAR1 agonist project, cell-based, fluorescence, tachyphylaxis | shares compounds with TAAR1 agonist | CHO RD-HGA16 hTAAR1, Fluo-8 calcium, beta-PEA response inhibition | 46% of 2,400 active | inhibition, % at 3 µM;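 active = inhibition above the run cutoff, the mean inhibition of all test compounds plus 3 SD, cut at about 49% in these data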;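 also: beta-PEA stimulus applied at its EC80; loss of beta-PEA calcium signal after compound pretreatment read as receptor desensitization; 0% = DMSO with beta-PEA at EC80 and 100% = DMSO alone without agonist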
# Ga16 antag count – inhibition of ATP-evoked calcium response in CHO-Ga16 cells, counter-screen for TAAR1 agonist project, cell-based, fluorescence. shares compounds with TAAR1 agonist. inhibition, % at 3 µM. CHO-Ga16 ATP-induced calcium, Fluo-8 fluorescence. 39% of 2,400 active. AID 651952, 2012;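 active = inhibition above the plate's mean compound inhibition plus 3 SD, computed per plate, cut at about 22% in these data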;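 also: 0% = EC80 ATP with DMSO and 100% = DMSO wells without ATP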
# Active calls of the source: *; · = not tested or not shown. An excerpt weighted towards active compounds, which were near 3.9% of everything screened.
SMILES,M1 ag,CHRM1 antagonist,TAAR1 antagonist,CHRM1 PAM,TAAR1 agonist,m5-HT2A agonist,TAAR1 ag conf,Ga16 ag counter,TAAR1 desensitize,Ga16 antag count
CCN1C[C@@H]2[C@@H]3C(=O)N(Cc4ccccc4)C(=O)[C@@H]3[C@](Cc3ccccc3)(C(=O)OC)N2C1=NCc1ccccc1,-5,-15,6,11,3,1,·,·,·,·
CC1CCC(NC(=O)CCN2C(=O)C3C4C=CC(C4)C3C2=O)CC1 (configuration not stated),-3,-3,-7,6,1,-3,·,·,·,·
Cc1cccn2c(CNCCc3ccccn3)c(C(=O)N3CCOCC3)nc12,-5,6,9,-1,49*,-2,68*,5,41,18
CCOC(=O)C1(CC2CC2)CCN(Cc2cnc(-c3ccccc3C)nc2)CC1,-5,5,-18,-4,2,1,·,·,·,·
Cc1n[nH]c(C)c1N1C(=O)c2cccc3c(N4CCCCCC4)ccc(c23)C1=O,93*,63*,82*,-20,148*,7,88*,119*,74*,82*
CCCCCCCCCCCCCCC(O)C[N+](C)(CCO)CCO (configuration not stated),-4,30,77*,-22,54*,-3,18,4,36,30*
N#Cc1nc(-c2cccs2)oc1NCCc1ccccc1,-4,-9,3,7,51*,-6,49*,3,25,17
COc1cc2nc(/C=C/c3ccc(N(C)C)cc3)sc2cc1SC,1,9,52*,-1,101*,3,46*,93*,67*,87*
COCC(=O)OCC(=O)Nc1ccc(Cl)cc1[N+](=O)[O-],-4,-1,2,8,-1,-3,·,·,·,·
CCC(=O)N1CCN(c2nc3ccccc3s2)CC1,-2,-4,-8,3,11,1,·,·,·,·
O=C(C[C@@H]1C=C[C@H](NC(=O)Cc2ccccn2)[C@@H](CO)O1)NCCc1ccccc1,·,·,·,·,·,4,·,6,·,8
COc1ccc(N2CCOCC2)c(NC(=O)c2cc3ccccc3o2)c1,5,-8,24,17,11,-3,·,·,·,·
O=C(c1ccc(-c2ccccc2)cc1)C1CCCN(Cc2ccncc2)C1 (configuration not stated),-13,11,4,-16,8,-8,·,·,·,·
CCC(C)c1ccc(NC(=S)NC2CCN(Cc3ccccc3)CC2)cc1 (configuration not stated),-2,-4,1,4,58*,-6,45*,19*,39,27*
Cc1cc(NS(=O)(=O)c2ccccc2)c(C)c(Cl)c1O,8,9,8,-6,55*,-6,67*,26*,39,19
CCOc1cc(N2CCOCC2)c(OCC)cc1NC(=O)CN1C(=O)NC2(CCCCC2C)C1=O (configuration not stated),-1,-15,8,12,0,4,·,·,·,·
CCCCCCCCCCCCC/C=C/[C@@H](O)[C@@H](N)CO,1,-22,-8,2,39*,0,83*,65*,13,23*
OCCC(N1CCOCC1)C(O)(c1ccccc1)c1ccccc1 (configuration not stated),·,·,-9,·,2,·,·,·,·,·
CC(C)[C@H](NS(=O)(=O)c1ccc(F)cc1F)C(=O)N1CCC[C@H]1C(=O)NCCc1ccccc1Cl,·,·,64*,·,49*,·,76*,1,86*,11
CC1CCCN(CCC(=O)c2ccc(Br)cc2)C1 (configuration not stated),-5,-3,22,-4,75*,8,93*,3,57*,7
CC(C)OC(=O)CN1C(=O)S/C(=C/c2ccc(N3CCCCC3)o2)C1=O,13,22,65*,-3,63*,-3,53*,55*,59*,64*
CCC(NC(=O)c1cncc(Br)c1)c1ccccc1 (configuration not stated),-3,0,-26,5,-1,-1,·,·,·,·
COc1cc(N)c(Cl)cc1C(=O)OCC(=O)N1c2ccccc2NC(=O)C1(C)C,3,6,33,-7,7,6,·,·,·,·
CCC(=O)Nc1ccc(NC(=O)c2cc3ccccc3o2)c(OC)c1,0,-6,39,2,12,-2,·,·,·,·
Cc1nn(CC(=O)NCCc2cccs2)c(=O)c2cc3ccccc3n12,-6,-10,-5,0,48*,1,38*,-1,1,5
COc1ccc(-c2cc(C(=O)N3CCCCCC3)c3ccccc3n2)cc1OC,-3,15,24,-11,10,-6,·,·,·,·
O=C(NC(=O)c1ccccc1)OCC(F)(F)F,-4,1,1,4,9,-1,·,·,·,·
Cn1c(NC(=O)c2ccc(F)c(F)c2)cc(=O)n(C)c1=O,1,-10,2,12,0,-2,·,·,·,·
Cc1noc(C)c1S(=O)(=O)Nc1ccc2c(c1)CC(=O)N([C@H](C)CO)C[C@H](C)[C@@H](CN(C)CC1CC1)O2,-7,-12,14,5,4,4,·,·,·,·
COc1ccc2c(c1)C1(C)CC(C)(C)N2C(=O)N1c1ccccc1 (configuration not stated),3,-18,11,9,44*,0,16,8,3,10

# Source: PubChem BioAssay
